In ChEMBL document CHEMBL2177006 (J Med Chem, 2012):

Each molecule was assayed against T1, Beta-secretase 1 (Homo sapiens, UniProt P56817) (assay: Inhibition of human recombinant BACE1 using Glu-Ile-Asp-Leu-Met-Val-Leu-Asp as substrate incubated for 60 mins prior to substrate addition measured after 60 mins by FRET assay).
T1 sequence (P56817 whole entry): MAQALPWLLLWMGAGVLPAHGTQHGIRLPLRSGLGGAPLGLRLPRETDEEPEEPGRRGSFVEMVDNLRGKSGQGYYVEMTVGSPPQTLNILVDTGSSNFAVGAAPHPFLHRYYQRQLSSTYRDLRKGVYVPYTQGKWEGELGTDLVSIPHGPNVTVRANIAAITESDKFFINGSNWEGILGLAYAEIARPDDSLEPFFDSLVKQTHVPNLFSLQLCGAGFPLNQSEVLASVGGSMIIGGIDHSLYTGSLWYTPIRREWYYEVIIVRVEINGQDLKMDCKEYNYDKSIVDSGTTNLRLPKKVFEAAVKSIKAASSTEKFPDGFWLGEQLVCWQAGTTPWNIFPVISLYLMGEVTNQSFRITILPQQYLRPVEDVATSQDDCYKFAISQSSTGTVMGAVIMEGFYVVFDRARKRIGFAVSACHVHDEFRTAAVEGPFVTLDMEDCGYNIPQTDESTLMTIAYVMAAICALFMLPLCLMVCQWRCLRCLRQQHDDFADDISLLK

Row | Compound | IC50 [nM]
1 | CC(C)(C)Cc1cnc2c(c1)[C@@H](NC[C@@H](O)[C@H](Cc1ccc3c(c1)OCO3)NC(=O)c1cccnc1)CC1(CCC1)O2 | 26.1
2 | CC(C)(C)Cc1cnc2c(c1)[C@@H](NC[C@@H](O)[C@H](Cc1ccc3c(c1)OCO3)NC(=O)c1ccc(F)nc1)CC1(CCC1)O2 | 48.4
3 | COCC(=O)N[C@@H](Cc1ccc2c(c1)OCO2)[C@H](O)CN[C@H]1CC2(CCC2)Oc2ncc(CC(C)(C)C)cc21 | 5.4
4 | CC(C)(C)Cc1cnc2c(c1)[C@@H](NC[C@@H](O)[C@H](Cc1ccc3c(c1)OCO3)NC(=O)[C@@H]1CCCO1)CC1(CCC1)O2 | 20.4
5 | CC(C)(C)Cc1cnc2c(c1)[C@@H](NC[C@@H](O)[C@H](Cc1ccc3c(c1)OCO3)NC(=O)c1ccccc1F)CC1(CCC1)O2 | 76.6
6 | CC(C)(C)Cc1cnc2c(c1)[C@@H](NC[C@@H](O)[C@H](Cc1ccc3c(c1)OCO3)NC(=O)c1cccnc1F)CC1(CCC1)O2 | 33.2
7 | COc1ccc(C[C@H](NC(C)=O)[C@H](O)CN[C@H]2CC3(CCC3)Oc3ncc(CC(C)(C)C)cc32)cc1OC | 18.2
8 | CC(=O)N[C@@H](Cc1ccc(OC(F)F)c(OC(F)F)c1)[C@H](O)CN[C@H]1CC2(CCC2)Oc2ncc(CC(C)(C)C)cc21 | 35.2
9 | CC(=O)N[C@@H](Cc1ccc2c(c1)OCO2)[C@H](O)CN[C@H]1CC2(CCC2)Oc2ncc(CC(C)(C)C)cc21 | 8

These molecules were tested against T1, Beta-secretase 1 (assay: Inhibition of BACE1 in human HEK293 cells expressing APP Swedish mutant assessed as inhibition of amyloid beta (1 to 40) production after overnight incubation by sandwich ELISA).
Format: cell-based

Row | Compound | IC50 [nM]
10 | CC(C)(C)Cc1cnc2c(c1)[C@@H](NC[C@@H](O)[C@H](Cc1ccc3c(c1)OCO3)NC(=O)c1cccnc1)CC1(CCC1)O2 | 67.6
11 | CC(C)(C)Cc1cnc2c(c1)[C@@H](NC[C@@H](O)[C@H](Cc1ccc3c(c1)OCO3)NC(=O)c1ccc(F)nc1)CC1(CCC1)O2 | 69.5
12 | COCC(=O)N[C@@H](Cc1ccc2c(c1)OCO2)[C@H](O)CN[C@H]1CC2(CCC2)Oc2ncc(CC(C)(C)C)cc21 | 16.8
13 | CC(C)C(=O)N[C@@H](Cc1ccc2c(c1)OCO2)[C@H](O)CN[C@H]1CC2(CCC2)Oc2ncc(CC(C)(C)C)cc21 | 812
14 | CC(C)(C)Cc1cnc2c(c1)[C@@H](NC[C@@H](O)[C@H](Cc1ccc3c(c1)OCO3)NC(=O)[C@@H]1CCCO1)CC1(CCC1)O2 | 27.5
15 | C[C@@H](F)C(=O)N[C@@H](Cc1ccc2c(c1)OCO2)[C@H](O)CN[C@H]1CC2(CCC2)Oc2ncc(CC(C)(C)C)cc21 | 55.5
16 | CC(C)(C)Cc1cnc2c(c1)[C@@H](NC[C@@H](O)[C@H](Cc1ccc3c(c1)OCO3)NC(=O)c1ccccc1F)CC1(CCC1)O2 | 1150
17 | CC(C)(C)Cc1cnc2c(c1)[C@@H](NC[C@@H](O)[C@H](Cc1ccc3c(c1)OCO3)NC(=O)c1cccnc1F)CC1(CCC1)O2 | 64.3
18 | COc1ccc(C[C@H](NC(C)=O)[C@H](O)CN[C@H]2CC3(CCC3)Oc3ncc(CC(C)(C)C)cc32)cc1OC | 9.3
19 | CC(=O)N[C@@H](Cc1ccc(OC(F)F)c(OC(F)F)c1)[C@H](O)CN[C@H]1CC2(CCC2)Oc2ncc(CC(C)(C)C)cc21 | 238
20 | CC(=O)N[C@@H](Cc1ccc2c(c1)OCO2)[C@H](O)CN[C@H]1CC2(CCC2)Oc2ncc(CC(C)(C)C)cc21 | 5.5

Each molecule was assayed on Rattus norvegicus (assay: Antialzheimer activity in Sprague-Dawley rat assessed as reduction in amyloid beta 40 level in CSF at 30 mg/kg, po at 4 hrs by immunoassay relative to control).
Format: functional
Parameters: scale not given: the % may be the effect or the level left
How it was run: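 At the set time they were euthanized with CO2 for 2 min. CSF was drawn from the cisterna magna with a 30 gauge needle, frozen on dry ice, stored at −80 °C, then assayed for Aβ40 by Meso Scale immunoassay.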

Row | Compound | Activity [%]
21 | CC(=O)N[C@@H](Cc1ccc2c(c1)OCO2)[C@H](O)CN[C@H]1CC2(CCC2)Oc2ncc(CC(C)(C)C)cc21 | 52
